N-glyco inh: N-linked glycosylation inhibition; D54 ERlucT glycosylation luciferase reporter, 24 h; percent of 100 nM tunicamycin response; reporter increase, % at 12.5 µM; hit rate 0.23% among 360,000; AID 588692;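 active means mean luciferase reporter signal, scaled so untreated is 0 and the glycosylation-blocking control 100, at or above a set limit in every replicate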;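 further: luciferase carries N-glycosylation sites so blocking glycosylation raises the light; 0% = median of neutral control wells and 100% = median of 100 nM tunicamycin wells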
PAX8 inh HTS: lowers PAX8-driven luciferase in RMG-I cells. inhibition, % at 12.6 µM. AID 652154. RMG-I TPO-luciferase reporter, SteadyGlo, 24 h. hit rate 1.2% among 360,000;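 active means mean replicate inhibition at least 60% with every replicate also reaching 60%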;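 further: luciferase light reporting Pax8 driven TPO promoter activity; plate controls were median of neutral control wells for no effect and mitoxantrone controls for full effect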
AF4-AF9 inh: MLL-AF4/AF9 protein interaction inhibition. P42568. AlphaScreen, biotin-AF4 peptide binding to FLAG-AF9. inhibition, % at 10 µM. hit rate 0.47% among 350,000;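 active means every replicate reaching a set inhibition limit, whatever the replicate mean, cut at about 25% in these data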;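 further: 0% = plate neutral control median and 100% = total signal loss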
Target sequence (P42568 whole entry, looked up): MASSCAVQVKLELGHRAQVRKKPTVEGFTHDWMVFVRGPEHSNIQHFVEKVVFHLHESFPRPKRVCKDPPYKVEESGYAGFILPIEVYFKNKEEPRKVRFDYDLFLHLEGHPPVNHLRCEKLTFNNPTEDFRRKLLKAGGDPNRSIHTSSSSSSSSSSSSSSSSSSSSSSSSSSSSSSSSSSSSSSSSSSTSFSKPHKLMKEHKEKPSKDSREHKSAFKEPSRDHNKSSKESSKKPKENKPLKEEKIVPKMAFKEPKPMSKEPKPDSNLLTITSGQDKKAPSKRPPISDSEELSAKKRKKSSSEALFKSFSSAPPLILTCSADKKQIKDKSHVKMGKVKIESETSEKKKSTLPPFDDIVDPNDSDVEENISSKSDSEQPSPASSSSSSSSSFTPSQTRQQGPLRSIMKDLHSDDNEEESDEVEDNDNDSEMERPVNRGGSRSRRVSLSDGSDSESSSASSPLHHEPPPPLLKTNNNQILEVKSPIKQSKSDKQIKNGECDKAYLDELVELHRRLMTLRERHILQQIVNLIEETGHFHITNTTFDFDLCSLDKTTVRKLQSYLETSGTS
Env fusion inh: HIV envelope-mediated fusion inhibition; hit rate 1.1% among 360,000; HeLa-JRFL Env/CEM21 cell fusion, luciferase; inhibition, % at 12.3 µM;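 active means mean replicate inhibition score of at least 50 and every replicate individually at or above 50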;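 further: 0% = plate neutral controls and 100% = maraviroc near 300 nM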
FN deposition inh: fibronectin deposition inhibition. AH1F fibroblasts, Alexa488-fibronectin deposition fluorescence, overnight. inhibition, % at 12.6 µM. hit rate 0.086% among 350,000;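 active means mean inhibition across replicates of 30% or more, regardless of how many single replicates reach that level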;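 further: positive control wells lacked labelled fibronectin entirely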
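Schedule: 1 h cell adhesion before compound, then overnight fibronectin incubation; test system: AH1F fibroblast monolayer depositing Alexa488-labelled fibronectin into matrix; quantity: 10000 AH1F cells per well; probe or stimulus: fluorescent fibronectin at 24 nM final; signal: fluorescence, ex 485 nm, em 525 nm; evaluation: percent inhibition as loss of matrix-bound fibronectin fluorescence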
EWS-Fli block: inhibitors of EWS/Fli oncoprotein transcriptional activity; hit rate 0.67% among 350,000; AID 651661; inhibition, % at 12.6 µM; A673 NR0B1-luciferase reporter, viability-normalised;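 active means mean inhibition of at least 50% after viability correction, with every replicate also passing that limit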;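 further: firefly luciferase signal divided by Alamar Blue viability fluorescence both relative to DMSO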
* hit, by the source's call; i = inactive; ? = inconclusive; · = not tested or not shown; ! = not confirmed by another sample; [ ] = remark or other dose. Sampled rows, rich in hits. Any-hit rate of the full collection: about 2.5%.

SMILES | N-glyco inh | PAX8 inh HTS | AF4-AF9 inh | Env fusion inh | FN deposition inh | EWS-Fli block
O=C(CC1CC1)N1CC2(C1)[C@H](c1ccccc1)[C@@H](CO)N2Cc1cccc(F)c1 | · | 2 | -1 | · | · | 7
C[C@@H]1CN([C@H](C)CO)C(=O)c2cc(NC(=O)Nc3ccc(C(F)(F)F)cc3)ccc2O[C@@H](C)CCCCO[C@H]1CN(C)S(C)(=O)=O | · | 73* | 6 | 19[16.7 µM] | · | 2
COc1ccc(-c2ccc3c(c2)[C@H]2[C@H](CCN2C(=O)CN2CCOCC2)[C@@H](CO)N3)cc1 | · | 5 | 0 | · | -17 | 8
COc1ccc(C2=NOC(COc3ccc4c(C)cc(=O)oc4c3)C2)c(OC)c1 (stereo not drawn) | 21 | -20 | 2 | -154 | 5 | 56*
CNC[C@H]1Oc2cc(C#Cc3ccncc3)ccc2S(=O)(=O)N([C@H](C)CO)C[C@@H]1C | · | 18 | -1 | -16[16.7 µM] | -17 | -23
CC(=O)Nc1cccc(-c2ccnc3c2CC(C)(C(=O)NCc2ccc(F)c(F)c2)O3)c1 (stereo not drawn) | 22 | 16 | 3 | -40 | 10 | 58*
O=C(C[C@H]1CC[C@@H]2[C@H](COC[C@H](O)CN2S(=O)(=O)c2ccc(Cl)cc2)O1)N[C@H]1CCN(Cc2ccccc2)C1 | · | 21 | 5 | · | 1 | 9
CN(C)c1ccc(C=C2C=Cc3ccccc32)cc1 | -15 | -140 | 4 | i | · | 22
Oc1ccc(Cc2ccccc2)c2cccnc12 | -7 | 87* | 57* | · | 5 | 29
CC(C)COCc1ccc(O)c2ncccc12 | -8 | 72* | -2 | 6 | 3 | 20
COc1ccc(/C=C/C(=O)C23CC4CC(CC(C4)C2)C3)cc1CN1CCOCC1 | -2 | 44 | 26* | -5 | 1 | -1
C[C@H]1CN([C@@H](C)CO)C(=O)c2cccc(NS(=O)(=O)c3cccs3)c2O[C@@H]1CN(C)Cc1ccncc1 | · | · | 0 | · | · | -6
CC(=O)OC1c2ccccc2C(=O)N1c1ccccc1C (stereo not drawn) | 2 | -5 | 2 | 77* | -3 | -3
O=C(Cc1ccncc1)NCC[C@@H]1CC[C@@H](NC(=O)Nc2ccc(F)cc2)[C@@H](CO)O1 | · | -6 | 0 | -6[16.7 µM] | · | 3
COc1ccccc1NC(=O)N1CCCCN2[C@H](C1)[C@@H](c1ccc(-c3ccccc3)cc1)[C@@H]2CO | · | -23 | -5 | · | · | -4
C[C@@H]1CN([C@H](C)CO)C(=O)c2cccc(NC(=O)c3ccncc3)c2O[C@@H]1CN(C)Cc1ccc(C(=O)O)cc1 | 1 | -44 | -2 | 114* | -7 | -2
CCOC(=O)N=Nc1c(O)n(CC(=O)OC)c2ccccc12 | 1 | -28 | · | 10 | -2 | ·
C[C@H]1CCCCO[C@@H](CN(C)S(=O)(=O)c2ccc(F)cc2)[C@@H](C)CN([C@@H](C)CO)C(=O)c2cc(NC(=O)NC3CCCCC3)ccc2O1 | · | 66* | -1 | ? | -10 | 8
CC(C)(C)c1ccc(-c2cc(N)n[nH]2)cc1 | -2 | -8 | 3 | · | 4 | 63*
COc1ccc(-c2cc(C(=O)NCC(c3ccccc3)N(C)C)c3ccccc3n2)cc1OC (stereo not drawn) | 30* | 17 | 4 | -83 | 4 | 13
COc1ccc(C(=O)C2CCN(C(=O)c3ccc(C)cc3)CC2)cc1 | 1 | 5 | · | 86* | -6 | ·
C[C@H]1CN([C@@H](C)CO)C(=O)Cc2cc(NC(=O)NC3CCCCC3)ccc2O[C@@H]1CN(C)C(=O)NC1CCCCC1 | · | · | -3 | -7[16.7 µM] | · | -7
Cc1cc2[nH]c3c(c[n+](C)c4ccccc34)c2cc1C | -24 | 111* | 18 | -209 | 6 | 82*
CNC[C@@H]1Oc2cc(C#CC3CCCC3)ccc2S(=O)(=O)N([C@H](C)CO)C[C@H]1C | · | 6 | -7 | 26[16.7 µM] | 6 | -1

From PubChem
